Test results taken from ChEMBL document CHEMBL4732078 (Eur J Med Chem, 2021).
Calls of active or inactive are those of the source. The rule behind the calls is not given here.

Assays:
SJRH30 = assay: Antiproliferative activity against human Rh30 cells assessed as reduction in cell viability after 72 hrs by sulforhodamine B assay; assay type: functional, cell-based; conditions: SJRH30, 72 h
In short: (§1)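 SRB assay. Exponentially growing cells seeded at 3000–5000/well, compounds added serially diluted after 24 h, cultured 72 h. Cells fixed with 10% TCA, stained with SRB, dye dissolved in 10 mM Tris-HCl, absorbance read at 560 nm. Inhibition = (ODcontrol − ODtreated)/ODcontrol × 100%. IC50 is the mean of at least three independent tests.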

[1] = target: Phosphatidylinositol 4,5-bisphosphate 3-kinase catalytic subunit alpha isoform (Homo sapiens, UniProt P42336); assay: Inhibition of human PI3Kalpha using PIP2 as substrate in presence of ATP measured after 30 mins by HTRF assay
Chain of Phosphatidylinositol 4,5-bisphosphate 3-kinase catalytic subunit alpha isoform (P42336 whole entry, canonical isoform): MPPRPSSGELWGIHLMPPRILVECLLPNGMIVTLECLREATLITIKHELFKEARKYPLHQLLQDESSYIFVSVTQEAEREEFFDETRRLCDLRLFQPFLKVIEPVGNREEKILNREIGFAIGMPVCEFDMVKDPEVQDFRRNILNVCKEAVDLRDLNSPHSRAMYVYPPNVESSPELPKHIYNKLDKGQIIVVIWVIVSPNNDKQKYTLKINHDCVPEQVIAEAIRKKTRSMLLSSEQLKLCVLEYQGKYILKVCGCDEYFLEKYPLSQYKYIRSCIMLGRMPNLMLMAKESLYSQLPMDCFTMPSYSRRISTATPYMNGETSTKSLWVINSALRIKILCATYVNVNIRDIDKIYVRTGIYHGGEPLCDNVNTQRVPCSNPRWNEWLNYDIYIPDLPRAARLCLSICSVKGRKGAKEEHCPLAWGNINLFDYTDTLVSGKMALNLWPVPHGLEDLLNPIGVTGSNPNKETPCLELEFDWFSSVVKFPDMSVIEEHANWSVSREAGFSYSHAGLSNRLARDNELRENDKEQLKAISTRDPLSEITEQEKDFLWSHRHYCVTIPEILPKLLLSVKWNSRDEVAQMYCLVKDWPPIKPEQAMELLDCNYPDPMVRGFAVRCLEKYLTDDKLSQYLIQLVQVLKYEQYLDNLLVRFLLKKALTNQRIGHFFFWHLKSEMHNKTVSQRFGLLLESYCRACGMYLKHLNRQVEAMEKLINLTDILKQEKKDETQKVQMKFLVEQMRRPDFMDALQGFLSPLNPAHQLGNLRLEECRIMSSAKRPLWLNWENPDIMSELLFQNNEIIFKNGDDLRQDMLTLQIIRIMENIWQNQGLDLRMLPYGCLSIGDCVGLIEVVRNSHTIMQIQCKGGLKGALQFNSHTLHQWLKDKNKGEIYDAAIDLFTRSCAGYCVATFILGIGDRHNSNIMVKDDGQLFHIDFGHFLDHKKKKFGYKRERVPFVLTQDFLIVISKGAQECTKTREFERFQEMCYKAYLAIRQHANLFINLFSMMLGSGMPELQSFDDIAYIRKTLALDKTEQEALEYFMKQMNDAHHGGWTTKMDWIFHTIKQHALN
In short: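 HTRF kit assay. Enzyme incubated with 10 μM PIP2; reaction started by adding ATP and run 30 min at room temperature, then stop solution and detection mix added and luminescence read. Compounds kept as 10 mM DMSO stocks.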

NCI-H1975 = assay: Antiproliferative activity against human NCI-H1975 cells assessed as reduction in cell viability after 72 hrs by sulforhodamine B assay; assay type: functional, cell-based; conditions: NCI-H1975, 72 h; in short: as §1
NCI-H226 = assay: Antiproliferative activity against human H226 cells assessed as reduction in cell viability after 72 hrs by sulforhodamine B assay; assay type: functional, cell-based; conditions: NCI-H226, 72 h; in short: as §1
Calu-3 = assay: Antiproliferative activity against human Calu3 cells assessed as reduction in cell viability after 72 hrs by sulforhodamine B assay; assay type: functional, cell-based; conditions: Calu-3, 72 h; in short: as §1
A549 = assay: Antiproliferative activity against human A549 cells assessed as reduction in cell viability after 72 hrs by sulforhodamine B assay; assay type: functional, cell-based; conditions: A549, 72 h; in short: as §1
NCI-H460 = assay: Antiproliferative activity against human NCI-H460 cells assessed as reduction in cell viability after 72 hrs by sulforhodamine B assay; assay type: functional, cell-based; conditions: NCI-H460, 72 h; in short: as §1
NCI-H1650 = assay: Antiproliferative activity against human NCI-H1650 cells assessed as reduction in cell viability after 72 hrs by sulforhodamine B assay; assay type: functional, cell-based; conditions: NCI-H1650, 72 h; in short: as §1
NCI-H522 = assay: Antiproliferative activity against human NCI-H522 cells assessed as reduction in cell viability after 72 hrs by sulforhodamine B assay; assay type: functional, cell-based; conditions: NCI-H522, 72 h; in short: as §1
NCI-H23 = assay: Antiproliferative activity against human NCI-H23 cells assessed as reduction in cell viability after 72 hrs by sulforhodamine B assay; assay type: functional, cell-based; conditions: NCI-H23, 72 h; in short: as §1
NCI-H358 = assay: Antiproliferative activity against human NCI-H358 cells assessed as reduction in cell viability after 72 hrs by sulforhodamine B assay; assay type: functional, cell-based; conditions: NCI-H358, 72 h; in short: as §1
PC-3 = assay: Antiproliferative activity against human PC-3 cells assessed as reduction in cell viability after 72 hrs by sulforhodamine B assay; assay type: functional, cell-based; in short: as §1
SK-BR-3 = assay: Antiproliferative activity against human SK-BR-3 cells assessed as reduction in cell viability after 72 hrs by sulforhodamine B assay; assay type: functional, cell-based; in short: as §1
SK-OV-3 = assay: Antiproliferative activity against human SK-OV-3 cells assessed as reduction in cell viability after 72 hrs by sulforhodamine B assay; assay type: functional, cell-based; in short: as §1
HCC1954 = assay: Antiproliferative activity against human HCC1954 cells assessed as reduction in cell viability after 72 hrs by sulforhodamine B assay; assay type: functional, cell-based; in short: as §1
BT-474 = assay: Antiproliferative activity against human BT-474 cells assessed as reduction in cell viability after 72 hrs by sulforhodamine B assay; assay type: functional, cell-based; in short: as §1
MCF7 = assay: Antiproliferative activity against human MCF7 cells assessed as reduction in cell viability after 72 hrs by sulforhodamine B assay; assay type: functional, cell-based; in short: as §1
ZR-75-1 = assay: Antiproliferative activity against human ZR-75-1 cells assessed as reduction in cell viability after 72 hrs by sulforhodamine B assay; assay type: functional, cell-based; in short: as §1
T47D = assay: Antiproliferative activity against human T47D cells assessed as reduction in cell viability after 72 hrs by sulforhodamine B assay; assay type: functional, cell-based; in short: as §1
MDA-MB-231 = assay: Antiproliferative activity against human MDA-MB-231 cells assessed as reduction in cell viability after 72 hrs by sulforhodamine B assay; assay type: functional, cell-based; in short: as §1
LoVo = assay: Antiproliferative activity against human LoVo cells assessed as reduction in cell viability after 72 hrs by sulforhodamine B assay; assay type: functional, cell-based; in short: as §1
[2] = Inhibition of human PI3K p110alpha H1047R mutant/p85alpha using PIP2 as substrate incubated for 30 mins in presence of ATP by HTRF assay
[3] = Inhibition of human PI3Kgamma R459Q mutant using PIP2 as substrate in presence of ATP measured after 30 mins by HTRF assay

**Q.** Which results are given for `C[C@H]1COCCN1c1nc(-c2cnc(N)cc2C(F)(F)F)nn2cc(CN3CCN(S(C)(=O)=O)CC3)cc12`?
**A.** IC50 (SJRH30): 970 nM; IC50 [1]: 50.5 nM

**Q.** For `CN1CCN(C(=O)c2ccc(NC(=O)Nc3ccc(-c4nc(N5CCOCC5)c5cc(CN6CCN(S(C)(=O)=O)CC6)cn5n4)cc3)cc2)CC1`, which IC50 (NCI-H1975) is on record?
**A.** The IC50 was 25 nM.

**Q.** And the IC50 (NCI-H226)?
**A.** Its IC50 is 106 nM.

**Q.** What about the IC50 (Calu-3) of the same compound?
**A.** The IC50 was 790 nM.

**Q.** And the IC50 (A549)?
**A.** Its IC50 is 144 nM.

**Q.** And the IC50 (NCI-H460)?
**A.** The IC50 was 293 nM.

**Q.** And the IC50 (NCI-H1650)?
**A.** The IC50 was 344 nM.

**Q.** And the IC50 (NCI-H522)?
**A.** Its IC50 is 751 nM.

**Q.** And the IC50 (SJRH30)?
**A.** The IC50 was 70 nM.

**Q.** And the IC50 (NCI-H23)?
**A.** The IC50 was 52 nM.

**Q.** What about the IC50 [1] of the same compound?
**A.** Its IC50 is 41.1 nM.

**Q.** What about the IC50 (NCI-H358) of the same compound?
**A.** Its IC50 is 187 nM.

**Q.** For `CN(C)C1CCN(C(=O)c2ccc(NC(=O)Nc3ccc(-c4nc(N5CCOCC5)c5cc(CN6CCN(S(C)(=O)=O)CC6)cn5n4)cc3)cc2)CC1`, which IC50 (SJRH30) is on record?
**A.** The IC50 was 80 nM.

**Q.** What about the IC50 [1] of the same compound?
**A.** Its IC50 is 39.6 nM.

**Q.** With `CS(=O)(=O)N1CCN(Cc2cc3c(N4CCOCC4)nc(-c4cnc(NC(=O)Nc5ccc(F)cc5)cc4C(F)(F)F)nn3c2)CC1` as the compound, how does the IC50 (SJRH30) read?
**A.** The IC50 was 180 nM.

**Q.** What about the IC50 [1] of the same compound?
**A.** The IC50 was 17.7 nM.

**Q.** Which results are given for `CS(=O)(=O)N1CCN(Cc2cc3c(N4CCOCC4)nc(-c4cnc(NC(=O)Oc5ccccc5)cc4C(F)(F)F)nn3c2)CC1`?
**A.** IC50 (SJRH30): 5070 nM; IC50 [1]: 44.4 nM

**Q.** Which results are given for `CCNC(=O)Nc1cc(C(F)(F)F)c(-c2nc(N3CCOCC3)c3cc(CN4CCN(S(C)(=O)=O)CC4)cn3n2)cn1`?
**A.** IC50 (SJRH30): 390 nM; IC50 [1]: 41.7 nM

**Q.** With `CNC(=O)Nc1cc(C(F)(F)F)c(-c2nc(N3CCOCC3)c3cc(CN4CCN(S(C)(=O)=O)CC4)cn3n2)cn1` as the compound, how does the IC50 (SJRH30) read?
**A.** The IC50 was 150 nM.

**Q.** And the IC50 [1]?
**A.** Its IC50 is 23.6 nM.

**Q.** With `CCOC(=O)Nc1cc(C(F)(F)F)c(-c2nc(N3CCOCC3)c3cc(CN4CCN(S(C)(=O)=O)CC4)cn3n2)cn1` as the compound, how does the IC50 (SJRH30) read?
**A.** Its IC50 is 3270 nM.

**Q.** And the IC50 [1]?
**A.** Its IC50 is 21 nM.

**Q.** For `CS(=O)(=O)N1CCN(Cc2cc3c(N4CCOCC4)nc(-c4cnc(N)cc4C(F)(F)F)nn3c2)CC1`, which IC50 (SJRH30) is on record?
**A.** The IC50 was 880 nM.

**Q.** And the IC50 [1]?
**A.** Its IC50 is 55.4 nM.

**Q.** Which results are given for `CS(=O)(=O)N1CCN(Cc2cc3nc(-c4cccc5[nH]ncc45)nc(N4CCOCC4)c3s2)CC1` [PICTILISIB]?
**A.** Activity (PC-3): Active; IC50 (NCI-H1975): 703 nM; Activity (SK-BR-3): Active; IC50 (NCI-H226): 5910 nM; IC50 (Calu-3): 2870 nM; Activity (SK-OV-3): Active; IC50 (A549): 2480 nM; Activity (HCC1954): Active; IC50 (NCI-H460): 1260 nM; IC50 (NCI-H1650): 4730 nM; Activity (BT-474): Active; IC50 (NCI-H522): 2140 nM; IC50 (SJRH30): 478 nM; IC50 (NCI-H23): 936 nM; Activity (MCF7): Active; Activity (ZR-75-1): Active; Activity (T47D): Active; Activity (MDA-MB-231): Active; Activity (LoVo): Active; IC50 (NCI-H358): 1330 nM

**Q.** With `C=CC(=O)Nc1cc(C(F)(F)F)c(-c2nc(N3CCOCC3)c3cc(CN4CCN(S(C)(=O)=O)CC4)cn3n2)cn1` as the compound, how does the IC50 (SJRH30) read?
**A.** The IC50 was 710 nM.

**Q.** What about the IC50 [1] of the same compound?
**A.** Its IC50 is 19.9 nM.

**Q.** Which IC50 [2] does the source give for `Cc1nc(NC(=O)N2CCC[C@H]2C(N)=O)sc1-c1ccnc(C(C)(C)C(F)(F)F)c1` [ALPELISIB] here?
**A.** The IC50 was 10.9 nM.

**Q.** And the IC50 (SJRH30)?
**A.** Its IC50 is 7600 nM.

**Q.** What about the IC50 [3] of the same compound?
**A.** The IC50 was 1670 nM.

**Q.** With `CN(C)C(=O)c1ccc(NC(=O)Nc2ccc(-c3nc(N4CCOCC4)c4cc(CN5CCN(S(C)(=O)=O)CC5)cn4n3)cc2)cc1` as the compound, how does the IC50 (SJRH30) read?
**A.** The IC50 was 90 nM.

**Q.** What about the IC50 [1] of the same compound?
**A.** Its IC50 is 67.5 nM.

**Q.** Which IC50 (NCI-H1975) does the source give for `CS(=O)(=O)N1CCN(Cc2cc3c(N4CCOCC4)nc(-c4ccc(NC(=O)Nc5ccc(F)cc5)cc4)nn3c2)CC1` here?
**A.** Its IC50 is 460 nM.

**Q.** And the IC50 (NCI-H226)?
**A.** The IC50 was 1080 nM.

**Q.** What about the IC50 (Calu-3) of the same compound?
**A.** The IC50 was 2360 nM.

**Q.** What about the IC50 (A549) of the same compound?
**A.** Its IC50 is 1640 nM.

**Q.** What about the IC50 (NCI-H460) of the same compound?
**A.** The IC50 was 897 nM.

**Q.** What about the IC50 (NCI-H1650) of the same compound?
**A.** Its IC50 is 2300 nM.

**Q.** And the IC50 (NCI-H522)?
**A.** The IC50 was 1020 nM.

**Q.** What about the IC50 (SJRH30) of the same compound?
**A.** Its IC50 is 230 nM.

**Q.** What about the IC50 (NCI-H23) of the same compound?
**A.** The IC50 was 695 nM.

**Q.** What about the IC50 [1] of the same compound?
**A.** The IC50 was 105 nM.

**Q.** What about the IC50 (NCI-H358) of the same compound?
**A.** The IC50 was 1290 nM.

**Q.** Which results are given for `CS(=O)(=O)N1CCN(Cc2cc3c(N4CC5CCC(C4)O5)nc(-c4cnc(N)cc4C(F)(F)F)nn3c2)CC1`?
**A.** IC50 (SJRH30): 1780 nM; IC50 [1]: 244 nM
